The values below come from ChEMBL document CHEMBL1139980, “Identification of 1-isopropylsulfonyl-2-amine benzimidazoles as a new class of inhibitors of hepatitis B virus” (Eur J Med Chem, 2007).

The structures appear in SMILES notation. Activity calls are given as the source filed them. The calls are words filed in the database; no cut-off is given here.

Experiment [1] can be described thus: Selectivity index, ratio of CC50 for HepG2.2.15 cells to IC50 for HBV. Type of experiment: functional. The method in brief: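 The index was calculated as CC50 divided by IC50. CC50 came from an 8-day MTT assay in HepG2.2.15 cells, and IC50 from fluorescent-PCR quantification of HBV DNA after treatment of confluent HepG2.2.15 cultures.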
For another experiment, the system named is Hepatitis B virus. In words: Inhibition of cytoplasmic HBV DNA synthesis in HepG2.2.15 cells after 8 days. The class given is functional, organism-based. As to conditions: for IC50: HepG2.2.15, 192 h. Summed up: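 Confluent HepG2.2.15 cultures were treated with various doses. A 50 µL supernatant sample was added to extraction buffer, boiled for 10 min and centrifuged for 5 min, and aliquots were run in fluorescent PCR with HBV-specific primers and probe. IC50 was taken as the concentration giving 50% inhibition of cytoplasmic HBV DNA synthesis.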

`CC(C)S(=O)(=O)n1c(N)nc2ccc(NS(=O)(=O)c3cccc([N+](=O)[O-])c3)cc21`: the “Ratio CC50/IC50” value in experiment [1] worked out at 5. Besides, in the experiment with Hepatitis B virus, 10500 nM corresponded to half-maximal inhibition (IC50).
On to `CC(C)S(=O)(=O)n1c(N)nc2ccc(NCc3ccccc3)cc21`, for which the result in the experiment on Hepatitis B virus was inactive.
Regarding `CC(C)S(=O)(=O)n1c(N)nc2cc(NC(=O)c3ccc(F)cc3)ccc21`, in experiment [1], the “Ratio CC50/IC50” value is given as 9. Moreover, 3700 nM corresponded to half-maximal inhibition in the experiment on Hepatitis B virus (IC50).
The like results for `COc1cccc(CN(Cc2cccc(OC)c2)c2ccc3nc(N)n(S(=O)(=O)C(C)C)c3c2)c1` were, in that order, 123 and 700 nM.
`Nc1ccn([C@@H]2CS[C@H](CO)O2)c(=O)n1` [LAMIVUDINE]: in experiment [1], the “Ratio CC50/IC50” value was more than 2632.
Turning to `CC(C)S(=O)(=O)n1c(N)nc2ccc(NS(=O)(=O)c3ccccc3)cc21`, the “Ratio CC50/IC50” value in experiment [1] was 41. For the same compound, half-maximal inhibition with Hepatitis B virus (IC50) was put at 1500 nM.
Take `CC(C)S(=O)(=O)n1c(N)nc2ccc(NC(=O)c3ccccc3)cc21`: the “Ratio CC50/IC50” value in experiment [1] is listed as more than 15. The IC50 (commonly the concentration at which inhibition is half-maximal) in the experiment with Hepatitis B virus was determined as 33700 nM.
As for `CC(C)S(=O)(=O)n1c(N)nc2cc(NC(=O)c3ccccc3)ccc21`, the “Ratio CC50/IC50” value in experiment [1] is given as more than 250. The same compound gave an IC50 in the experiment with Hepatitis B virus of 2000 nM.
As to `Nc1ncnc2c1ncn2CCOCP(=O)(O)O` [ADEFOVIR], in experiment [1], the “Ratio CC50/IC50” value is 34. In the experiment on Hepatitis B virus, this compound showed an IC50 of 1700 nM.
The like results for `CC(C)S(=O)(=O)n1c(N)nc2ccc(NC(=O)c3ccccc3Cl)cc21` were, in that order, 107 and 820 nM.
The like results for `Cc1ccc(S(=O)(=O)Nc2ccc3c(c2)nc(N)n3S(=O)(=O)C(C)C)cc1` were, in that order, 9 and 16000 nM.
Take `Cc1ccc(C(=O)Nc2ccc3nc(N)n(S(=O)(=O)C(C)C)c3c2)cc1`: the “Ratio CC50/IC50” value in experiment [1] is on record as more than 119. Besides, the IC50 with Hepatitis B virus is 4200 nM.
`CC(C)S(=O)(=O)n1c(N)nc2ccc(NC(=O)c3c(F)cccc3F)cc21`: in experiment [1], the “Ratio CC50/IC50” value was found to be 274. This compound also yielded an IC50 with Hepatitis B virus of 700 nM.
Regarding `CC(C)S(=O)(=O)n1c(N)nc2ccc(NC(=O)c3ccc(F)cc3)cc21`, in experiment [1], the “Ratio CC50/IC50” value was determined as 56. The midpoint of inhibition with Hepatitis B virus, the IC50, lay at 1200 nM.
In the same order, the values of `CC(C)S(=O)(=O)n1c(N)nc2ccc(NC(=O)c3ccccc3F)cc21` are 51 and 940 nM.
For the compound `Cc1ccc(S(=O)(=O)Nc2ccc3nc(N)n(S(=O)(=O)C(C)C)c3c2)cc1`, the “Ratio CC50/IC50” value in experiment [1] is given as 17. The compound further gave an IC50 with Hepatitis B virus of 4800 nM.
